Screens (PubChem)
Only some compounds are listed: those with a hit (about 4% of all), similar ones and a draw of the others.
Hsp70 activator = Hsp70 transcriptional activators, primary screen, cell-based, HeLa, Hsp70 promoter luciferase, luminescence, 10 µM; HeLa Hsp70 promoter luciferase reporter; scaled: vehicle 0, proteasome-inhibitor control 100%; AID 1203, 2008; activation, % at 10 µM; hit rate 0.04% among 200,000;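 active means activation above the mean across all tested compounds plus 3 SD, cutoff set per campaign, cut at about 5.5% in these data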
CHOP inh = inhibitors of CHOP promoter induction, primary screen, cell-based, unfolded protein response, luciferase reporter; CHO-K1 CHOP-promoter luciferase, tunicamycin-induced, 15-18 h; inhibition, % at 10 µM; hit rate 3.8% among 220,000; AID 2732, 2010;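 active means compounds that reduced the stress-induced luciferase reporter signal by more than about 70% of percent inhibition, limit read from the data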
S1P3 antagonist = S1P3 receptor antagonists, primary screen, cell-based | inhibition, % at 4.98 µM | hit rate 0.27% among 170,000 | CHO S1P3 NFAT-BLA reporter, FRET fluorescence, antagonist mode | Sphingosine 1-phosphate receptor 3 (Homo sapiens), Q99500;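 active means inhibition above the plate cutoff, the mean inhibition of test wells on that plate plus 3 SD, cut at about 28% in these data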;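 further: cells challenged with S1P at its EC80 of 0.8 µM; blue over green emission ratio from cleaved BLA substrate after 4 h stimulation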
Target sequence (Q99500 whole entry, looked up): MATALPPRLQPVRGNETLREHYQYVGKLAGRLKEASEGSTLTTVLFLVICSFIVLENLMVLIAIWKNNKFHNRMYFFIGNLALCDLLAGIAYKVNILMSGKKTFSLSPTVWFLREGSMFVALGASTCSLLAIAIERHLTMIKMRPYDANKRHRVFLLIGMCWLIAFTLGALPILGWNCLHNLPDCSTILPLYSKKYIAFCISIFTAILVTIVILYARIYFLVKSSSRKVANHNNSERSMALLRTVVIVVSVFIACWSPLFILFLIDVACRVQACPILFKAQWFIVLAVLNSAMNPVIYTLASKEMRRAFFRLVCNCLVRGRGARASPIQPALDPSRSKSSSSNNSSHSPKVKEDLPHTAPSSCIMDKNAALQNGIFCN
Mdm2 ligase inh = MDM2-luciferase reporter signal enhancers, primary screen, MDM2 E3 ligase inhibitor project, cell-based, luminescence, 1536-well; AID 1230, 2008; cell-based MDM2 ubiquitination luciferase reporter, 2 h; 0 = plate control, 100 = twice control, blank-subtracted; signal enhancement, % at 5 µM; E3 ubiquitin-protein ligase Mdm2 (Homo sapiens), Q00987; hit rate 0.11% among 210,000;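 active means signal enhancement of 30% or more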;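 further: luminescence tracks abundance of the self-degrading MDM2-luciferase fusion protein; higher signal means inhibition of MDM2 E3 ligase activity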
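Assay system: stable mammalian line carrying autodegrading MDM2–luciferase fusion reporter; amount: 2000 cells seeded into each well; buffer or medium: DMEM; benchmarks: plate control and blank wells; signal: luciferase luminescence; timing: 2 h compound exposure at 37 °C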
Hits are given with their value; 0 = inactive; - = no result shown; ! = not active in a repeat.

SMILES	Hsp70 activator	CHOP inh	S1P3 antagonist	Mdm2 ligase inh
O=C(NNC1=Nc2cc([N+](=O)[O-])ccc2OC1)c1ccccc1Cl	-	0	0	0
COc1cccc(-c2nc(NC(C)C)c3ccccc3n2)c1O	0	0	-	0
O=C(COc1cccnc1[N+](=O)[O-])Nc1cccc(S(=O)(=O)N2CCCCC2)c1	0	0	0	0
CCN(c1ccccc1)c1nc2nonc2nc1NCCO	-	0	0	0
Cn1c(=O)[nH]c(=O)c2c1nc(N1CCN(c3cccc(Cl)c3)CC1)n2CCCc1ccccc1	0	0	-	0
CC1(C)Oc2ccc3ccc(=O)oc3c2/C(=C/Nc2ccc(O)cc2)C1=O	0	0	0	0
O=C(NCCc1nc2ccccc2[nH]1)/C(=C/c1ccc2c(c1)OCO2)NC(=O)c1ccc(Cl)cc1Cl	0	0	0	0
COc1cc(/C=C/C(=O)O)cc2c1OCCO2	0	0	0	0
Cc1nc(/C(N)=N/OC(=O)c2ccc(Cl)cc2)c(C(F)(F)F)o1	-	0	0	0
COc1ccc(C(=O)/C=C/C(=O)N(CC(=O)NC2CCCCC2)Cc2ccccc2OC)c(O)c1	0	107	0	0
O=C(Nc1nc(-c2ccccc2)cs1)C1CCCCN1S(=O)(=O)c1ccccc1 (stereo unspecified)	0	0	98	0
COC(=O)N/N=C(\C)c1ccc(-n2ccnc2)cc1	0	0	0	0
COc1ccc(N2C(=O)CSC23CCCCC3)cc1	0	0	0	0
CCn1c(=O)c2cc(C(=O)N3CCOCC3)sc2c2ccccc21	0	0	0	0
O=C(Nc1cc(C(F)(F)F)ccc1F)C1CCCCC1	0	0	-	0
COc1cc2c(cc1NC(=O)CN1C(=O)NC3(CCc4ccccc43)C1=O)oc1ccccc12 (stereo unspecified)	0	79	0	0
CCc1ccc(OCC(=O)NC(NC(=S)Nc2ccccc2C)C(Cl)(Cl)Cl)cc1 (stereo unspecified)	0	0	0	0
Cc1ccc(CSc2nc3c(c(=O)[nH]c(=O)n3C)n2CCC(C)C)cc1	0	106	0	0
CCOc1ccc(-c2ccc(/C=C3/C(=N)N4C=CSC4=NC3=O)o2)c([N+](=O)[O-])c1	0	86	0	0
COc1cc([C@H]2c3[nH]c4ccccc4c3C[C@H]3C(=O)N4[C@@H](c5cc(OC)c(OC)c(OC)c5)c5[nH]c6ccccc6c5C[C@H]4C(=O)N23)cc(OC)c1OC	0	96	0	-
O=C(NC(NC(=S)Nc1cccc(Cl)c1)C(Cl)(Cl)Cl)OCc1ccccc1 (stereo unspecified)	0	109	-	0
COc1cccc(/C=N/N2CCN(C3c4ccccc4-c4ccccc43)CC2)c1O	-	0	0	0
Cc1ccc(NNC(=O)C(O)(c2cccc(C(F)(F)F)c2)c2cccc(C(F)(F)F)c2)cc1	0	107	0	0
COc1ccc(Oc2nc(SC)nc3ccccc23)cc1	0	82	-	0
O=C(/C(=C/c1ccccc1)c1ccccc1)N1CCCCC1	0	86.9	-	0
SMILES	Hsp70 activator	CHOP inh	S1P3 antagonist	Mdm2 ligase inh
COc1ccc(-c2nc3c(c(=O)[nH]c(=O)n3Cc3ccccc3)n2Cc2ccccc2)cc1	0	76	-	0
COc1ccc2oc(=O)c(C(=O)Nc3cccc(C)c3)cc2c1	0	82	0	0
O=C(c1cncs1)N1CCCC(CNS(=O)(=O)c2cccs2)C1 (stereo unspecified)	0	0	0	0
COc1ccc(-c2[nH]ncc2-c2ccc(Cl)cc2)c(O)c1	0	86	0	0
OC(COc1ccccc1)Cn1c2ccccc2c2ccccc21 (stereo unspecified)	0	89	0	0
Cc1cn([C@H]2C[C@@H](N=[N+]=[N-])[C@@H](CO)O2)c(=O)[nH]c1=O	-	0	-	-
Cc1cccc2cc(C#N)c(NCCNC(=O)NC3CCCCC3)nc12	0	72	0	0
CCc1nc(N2CCCCC2)c2oc3ccccc3c2n1	0	89	0	0
Cc1cc(C)c2oc(-c3ccc(C)c(NC(=S)NC(=O)c4cccs4)c3)nc2c1	0	0	-	0
O=C(c1ccccc1)c1cc(-c2ccccc2)on1	0	93	-	0
Cc1ccc2nc(SCC(=O)Nc3ccc4c(c3)CCC4)[nH]c2c1	0	0	0	0
CCOc1cc(S(=O)(=O)NC2CCCCCC2)ccc1F	0	76	0	0
Cc1ccccc1CS(=O)(=O)Cc1ccc(C(=O)NCCCN2CCCC2=O)o1	0	73	0	0
C#CCOCCOCCOCCNc1nc(N2CCN(C(=O)[C@H]([C@@H](C)O)n3cc(CCCCN)nn3)CC2)nc(N2CCN(C(=O)[C@H](Cc3ccc(O)cc3)n3cc(CCO)nn3)CC2)n1	0	0	0	-
FC(F)(F)c1nc(N2CCCC2)ncc1-c1nnnn1-c1ccccc1	0	72.0	-	0
O=C(NC(=S)Nc1ccc(NC(=O)c2cccs2)cc1)c1cc2ccccc2o1	0	75.8	0	0
CC(C)OCCCNS(=O)(=O)c1ccc2ccccc2c1	0	0	-	0
Cc1cccc(N=C2NC(=O)/C(=C3/C(=O)N(C)c4ccccc43)S2)c1C	0	88	0	0
Nc1nc(Nc2ccccc2)nc(NCc2ccco2)c1[N+](=O)[O-]	0	85.9	0	0
Cc1ccc(-c2nc(C)sc2CC(=O)Nc2cccc(C)c2C)cc1	0	0	0	0
O=C(NC(=S)Nc1nc2ccccc2s1)c1ccco1	0	0	0	0
NNC(=S)NCc1ccc2c(c1)OCO2	0	0	0	0
COc1cccc(/C(O)=C/c2nc3ccc(C(=O)NCCc4ccc(Cl)cc4)cc3[nH]c2=O)c1	0	83	0	0
O=C(CCc1ccccc1)c1ccc2c(c1)OCCCO2	0	0	-	0
O=C(O)C(Cc1ccccc1)N1C(=O)/C(=C/c2cccc3ccccc23)SC1=S (stereo unspecified)	0	106	-	0
SMILES	Hsp70 activator	CHOP inh	S1P3 antagonist	Mdm2 ligase inh
CS(=O)(=O)c1ccc2nc(NC(=O)c3ccc(NS(=O)(=O)c4ccc(F)c(F)c4)cc3)sc2c1	-	0	0	-
O=C(O)c1ccc(Nc2nc3c(s2)CCCC3)cc1	0	91	0	0
Nc1nc(-c2ccccc2)c(N=Nc2cccc3ccccc23)s1	0	0	0	0
CS(=O)(=O)N(Cc1ccc(C(=O)Nc2ccccc2Sc2ccccc2)cc1)c1ccccc1	0	77	-	0
O=C1N/C(=N/N=C/c2ccccc2O)SC1Cc1ccc(F)cc1 (stereo unspecified)	-	90.1	0	0
O=C(Nc1cccc(F)c1)c1c(F)c(F)c(F)c(F)c1F	0	79	0	0
Oc1ccc(Cl)cc1C1=NNC(c2ccc(Cl)cc2)C1 (stereo unspecified)	0	78	0	0
CCc1cccc(C)c1N1C(=O)CC(C)(C)CC1=O	-	0	0	0
C=CC(N)CCC(=O)O (stereo unspecified)	-	91	-	-
CC1=C(C#N)c2nc(N)c(C#N)c(C)c2/C1=C\c1ccc(C)cc1	0	98	-	0
CC(C)OC(=O)C(C(=O)C(F)(F)F)c1cc(NS(=O)(=O)c2ccc3ccccc3c2)c2ccccc2c1O (stereo unspecified)	0	92	0	0
CCOc1ccccc1N1CCN(C(=O)/C=C/c2cccc([N+](=O)[O-])c2)CC1	0	0	0	0
CCOc1cc(/C=C(/C#N)c2nc3ccccc3[nH]2)ccc1Oc1ccc([N+](=O)[O-])cn1	0	0	-	0
Cc1ccc2[nH]c(=O)c(CNS(=O)(=O)c3ccccc3)c(-c3ccccc3)c2c1	0	87	0	0
CCOC(=O)c1c(C(F)(F)C(F)(F)C(F)(F)C(F)(F)F)n[nH]c1C	0	82	-	0
